Rows were chosen to be rich in hits. Some 4.1% of all compounds tested hit in one or more screens of this group.
UPR XBP1 act: activators of adaptive arm of unfolded protein response (XBP1); activation, % at 20 µM; actives 0.33% (n = 330,000); CHO-XBP1 luciferase reporter, IRE1-XBP1 UPR activation, luminescence; percent of tunicamycin response, DMSO as zero;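 active = versus positive control, 20 µM dose yields 30% or more activation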;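 also: 100% = tunicamycin at 10 µg/mL and 0% = DMSO only wells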
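Material: CHO cell line with stable XBP1 luciferase reporter; buffer or medium: F12 medium containing 10% fetal bovine serum; compound: single point, 20 µM final compound, 1% DMSO; incubation: 6 h treatment, 37 °C; measured by: glow luminescence from Steady-Glo reagent; evaluation: activation, % of tunicamycin; control set: tunicamycin high, DMSO low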
CHOP UPR activ: apoptotic UPR (CHOP) activation | AID 449763 | CHO-CHOP luciferase reporter, luminescence; percent of tunicamycin response over DMSO baseline | activation, % at 10 µM | actives 0.34% (n = 330,000);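 active = at 10 µM dose, activation of 40% or more, normalized to positive control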;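 also: 100% = tunicamycin at 10 µg/mL and 0% = DMSO alone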
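Test system: CHO CHOP reporter cells. Input: 500 CHO-CHOP cells per well. Medium: F12 with 10% FBS. Technique: luciferase luminescence. Measure: percent activation relative to tunicamycin control. Dosing: 10 µM compound, 0.5% DMSO. Timing: 16-18 h cell attachment, then 6 h compound exposure, 37 °C.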
Mdm2 MdmX PPI: inhibitors of human Mdm2/MdmX interaction | O15151+Q00987 | SaOS-2 split-luciferase Mdm2/MdmX complementation, luminescence | inhibition, % at 8 µM | actives 3% (n = 330,000);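 active = inhibition of at least 50% at 8 µM in the primary screen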
UBC13 polyUb: inhibitors of human UBC13 polyubiquitin chain formation. P61088. TR-FRET. inhibition, % at 20 µM. actives 0.47% (n = 330,000). AID 485273; in the data active = inhibition above about 45%, passing the limit was not always enough
Target sequence (P61088 whole entry, looked up): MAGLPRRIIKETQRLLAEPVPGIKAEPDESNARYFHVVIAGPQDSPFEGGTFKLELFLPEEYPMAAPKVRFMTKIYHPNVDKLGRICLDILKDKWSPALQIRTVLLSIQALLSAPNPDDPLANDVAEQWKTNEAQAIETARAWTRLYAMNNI
Apaf1 inhib: blocks human Apaf-1 apoptosome activity | O14727 | reconstituted apoptosome caspase-3 activity, DEVD-Rh110 fluorescence | inhibition, % at 20 µM | actives 0.71% (n = 330,000); active = inhibition of at least 40% at 20 µM;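 also: plate controls were DMSO wells for no effect and DEVD-CHO caspase inhibitor wells for full effect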
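Material: cell-free apoptosome with Apaf-1, procaspase-3 and caspase-9; Buffer or medium: Hepes pH 7.5 with detergent and BSA; Reagent: cytochrome c trigger plus (Z-DEVD)2-Rh110 caspase-3 substrate; Times: compound with Apaf-1, dATP, procaspase-3 30 min, then 50 min reaction, room temperature; Technique: Rh110 fluorescence intensity.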
Apaf-1 inh conf2: confirmation of Apaf-1 inhibitors; actives 25% (n = 1,800); reconstituted apoptosome, caspase-3 DEVD-Rh110 fluorescence; shares compounds with Apaf1 inhib; inhibition, % at 20 µM;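 active = mean inhibition of at least 40% at 20 µM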;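 also: plate controls were DMSO wells for no effect and DEVD-CHO caspase inhibitor control wells for full effect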
Rh110 quench: counter-screen for Apaf-1 inhibitors: fluorescence interference; shares compounds with Apaf1 inhib; Rh110 fluorescence interference, quenched caspase reaction; activation (fluorescence interference), % at 20 µM; 1,800 tested, under 10 active; AID 504615;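 active = signal rise of 40% or more at 20 µM, treated as a fluorescence artifact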
Fluor interf inh: counter-screen for Apaf-1 inhibitors: fluorescence interference, dose response; IC50, µM; fluorescence interference counterscreen, Apaf-1 assay format; AID 588538; shares compounds with Apaf1 inhib; 460 tested, under 10 active; call rule not given here
Starred values were filed as active, the others as inactive; · = not tested or not shown.

SMILES	UPR XBP1 act	CHOP UPR activ	Mdm2 MdmX PPI	UBC13 polyUb	Apaf1 inhib	Apaf-1 inh conf2	Rh110 quench	others
NS(=O)(=O)c1cccc(NC(=O)COC(=O)CSCc2ccccc2)c1	3	0	-6	-10	4	·	·
CCN(C[C@H]1N[C@@](Cc2ccccc2)(C(=O)OC)[C@H]2C(=O)N(Cc3ccccc3)C(=O)[C@@H]12)S(=O)(=O)c1ccc(C(F)(F)F)cc1	-4	5	38	4	5	·	·
COc1ccc(NC(=O)CN(C)C(=O)c2cc(-c3cccs3)nn2-c2ccccc2)cc1	-4	1	27	1	9	·	·
O=C(Cc1nnc(NC(=O)Nc2ccccc2)s1)Nc1ccccc1	-2	0	10	-1	-21	·	·
Cc1cc2cc(CNC(=O)Nc3ccc(Cl)c(Cl)c3)ccc2n1C	-1	-1	21	-10	62*	8	-1
O=[N+]([O-])c1cc([N+](=O)[O-])c2nonc2c1Nc1ccc(O)cc1	-2	1	31	-182	74*	13	-2
CC1CCN(Cc2c(C(=O)N/N=C/c3cccc(C(F)(F)F)c3)nnn2-c2nonc2N)CC1	5	1	14	4	22	·	·
Oc1c(Cl)cc(Cl)c2c1NCCC2	-1	1	16	-15	47*	27	-2
COc1ccc(NC(=O)CSc2nnc(-c3cc(C)[nH]n3)n2N)cc1	0	1	9	1	-8	·	·
N/C(=N\OC(=O)N1c2ccccc2Sc2ccccc21)c1ccccc1	-1	3	20	11	5	·	·
N#Cc1cc2ccc(N3CCOCC3)cc2cc1C#N	4	5	36	-30	82*	10	10
Cc1cc(C)c2nc(N3CCN(C)CC3)c(C#N)cc2c1	2	0	16	1	19	·	·
CCN(CC)C(=O)C1CCCN(C(=O)Nc2ccc3nsnc3c2)C1 (stereo unspecified)	-6	1	25	18	71*	12	5
O=C(Oc1ccc[nH]c1=O)c1cc([N+](=O)[O-])cc([N+](=O)[O-])c1	-2	-1	-11	-10	93*	12	6
O=C(Nc1ccccc1F)c1ccc([N+](=O)[O-])s1	1	2	29	-24	-3	·	·
COc1ccc2nc3cccc(OC)c3nc2c1	3	1	24	-55	97*	27	1
CCN1CCN(c2ccc(S(=O)(=O)N3CCCCC3)cc2NC(=O)c2ccc(OC(F)F)cc2)CC1	1	1	19	3	24	·	·
CCCCC1=CC2=C(c3ccco3)C(=O)C(C)(OC(=O)c3ccc(OC)cc3)C(=O)C2=CN1C1CC1 (stereo unspecified)	-1	1	-4	15	40*	14	2
O=c1[nH]c(N2CCOCC2)cc2ccccc12	-1	-1	-5	-6	93*	74*	2	Fluor interf inh=>100
Oc1ccc(N=Cc2ccc(OCc3ccccc3)cc2)cc1	0	5	-35	-5	93*	17	-4
CCOC(=O)N1CCN(C(=O)Cc2ccc(Cl)cc2)CC1	-2	-1	-34	0	-1	·	·
Cc1ccc(C(=O)c2cc(C)sc2N)cc1	6	0	-6	-32	13	·	·
CCC(C)(C)NC(=O)CN(C(=O)CNS(=O)(=O)c1ccc(C)cc1)c1ccc2c(c1)OCCO2	-5	0	-4	-10	6	·	·
CC(N=Cc1cccc(O)c1O)c1ccccc1 (stereo unspecified)	1	-1	-2	-19	71*	10	-3
Cc1ccc(S(=O)(=O)NCc2ccc3c(c2)cc(C)n3C)cc1	1	0	16	9	51*	4	11
SMILES	UPR XBP1 act	CHOP UPR activ	Mdm2 MdmX PPI	UBC13 polyUb	Apaf1 inhib	Apaf-1 inh conf2	Rh110 quench	others
O=C1c2ccccc2NC(c2ccc(-c3ccc(F)cc3)o2)N1O (stereo unspecified)	0	6	32	3	-1	·	·
CCOc1cc(/C=C2/C(=O)N(c3ccccc3)N=C2C)ccc1OC(=O)c1ccco1	2	-2	14	-69	97*	21	17
COc1ccc(CN=Cc2[nH]c3ccc(Br)c(Cl)c3c2O)cc1	-2	1	13	-71	45*	41*	-1	Fluor interf inh=>100
Fc1ccccc1NC(=S)Nc1cccc2cnccc12	8	1	8	-37	97*	12	-4
O=S(=O)(c1ccccc1Br)N(Cc1ccccc1)CC(O)COCc1ccccc1 (stereo unspecified)	-1	2	11	·	37	·	·
NS(=O)(=O)c1cccc(NC(=O)c2ccno2)c1	-1	0	-29	1	-1	·	·
CCOC(=O)C(NCCOC)(NC(C)=O)C(F)(F)F (stereo unspecified)	-1	0	17	-1	-3	·	·
Cc1ccc(C(=O)NC(=S)Nc2cccc3nsnc23)cc1	6	4	-18	6	59*	16	22
Clc1ccc(-c2cc(CSc3ccccc3)on2)cc1	0	4	-122	5	1	·	·
O=[N+]([O-])c1cc(CN2CCN(c3cccc(C(F)(F)F)c3)CC2)c2cccnc2c1O	1	1	24	-42	42*	24	5
CC(=O)N=Cc1c(C)c(C#N)c(=O)n(C)c1O	-4	0	12	-13	44*	-2	-1
CCOC(=O)c1ccc(NC(=O)N(CC)CC)cc1	0	1	-24	0	3	·	·
CCCCNc1cc(NC(C)=O)cc2cc(OC)c(OC)cc12	-2	0	7	-42	62*	83*	-1	Fluor interf inh=>100
Brc1ccc(-c2cn3nc4c(nc3n2)CCCC4)cc1	-5	-4	22	11	41*	32	7
O=C1CC[C@@H](C(=O)O)N1	-2	-2	16	4	-3	·	·
CC1=NN(c2ccccc2)C(=O)/C1=C\N(O)c1ccccc1	-2	1	12	-42	71*	30	2
CN1CCN(S(=O)(=O)c2cccc(C(=O)Oc3ccc(C(C)(C)C)cc3)c2)CC1	-3	-1	13	5	40	15	6
COCC(C)N1C(=O)Cc2c1nc(N)c1c(N)nc(N3CCN(c4ccccc4F)CC3)c(C#N)c21 (stereo unspecified)	2	5	8	-74	97*	25	5
O=C1Nc2ccc(S(=O)(=O)NCc3ccco3)c3cccc1c23	-3	-2	29	-23	49*	22	17

Compound activity (PubChem)
